Structures are written as SMILES. Calls of active or inactive are those of the source.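 How the source made its calls, unless noted: active means inhibition above 20% together with a positive visual image hit; inconclusive means visual image hit but inhibition not above 20%; inactive means no visual image hit.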

A short description of test [1]: inhibitors of TNFa-induced NFkB p65 translocation, primary screen, imaging, HUVEC, MLSMR starter and 10KST1 sets (AID 438).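 Further: compound added about 3h40 before a 20 min TNFalpha stimulation.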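 On inhibition: signal is the nuclear over cytoplasmic p65 intensity ratio per well.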 The settings on record: HUVEC TNFa-induced p65 nuclear translocation; cell count: measured here: nuclei count (cytotoxicity indicator), at 2.08 µM; inhibition: at 2 µM, stronger effect = higher value, 0% TNFa-plus-vehicle, 100% no-TNFa wells.
Test [2] is described as follows: inhibitors of E-selectin induction by TNFa, primary screen, imaging, HUVEC, immunofluorescence, MLSMR starter and 10KST1 sets (AID 487;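 active means visually confirmed hit in the image check and inhibition above 20%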;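 on inhibition: signal is fraction of cell area covered by stained E-selectin grains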;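 on nuclei count: 100% = median nuclei count of all wells on the same plate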). The settings on record: HUVEC TNFalpha-induced E-selectin immunofluorescence imaging, at 2 µM; inhibition: stronger effect = higher value; nuclei count: measured here: cell number, toxicity.
A short description of test [3]: DUSP6 inhibitors restoring Erk phosphorylation by chemical complementation, primary imaging in DUSP6-transfected HeLa (AID 609;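 active means compounds giving at least 50% inhibition in the cell-based MKP-3 phosphatase rescue imaging test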;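 on inhibition: phospho-Erk level distribution per well compared with pooled transfected vehicle control wells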). The settings on record: HeLa MKP-3 transfected, phospho-Erk imaging KS statistic, at 10 µM, cells stimulated with TPA for 15 min.
In test [4] the target is Dual specificity protein phosphatase 6 (Homo sapiens) (UniProt Q16828). The description is as above. The following applies: HeLa MKP-3 transfected, phospho-Erk imaging KS statistic; at 10 µM; stronger effect = higher value; cells stimulated with TPA for 15 min.
Sequence of Dual specificity protein phosphatase 6 (Homo sapiens) (Q16828 whole entry, looked up): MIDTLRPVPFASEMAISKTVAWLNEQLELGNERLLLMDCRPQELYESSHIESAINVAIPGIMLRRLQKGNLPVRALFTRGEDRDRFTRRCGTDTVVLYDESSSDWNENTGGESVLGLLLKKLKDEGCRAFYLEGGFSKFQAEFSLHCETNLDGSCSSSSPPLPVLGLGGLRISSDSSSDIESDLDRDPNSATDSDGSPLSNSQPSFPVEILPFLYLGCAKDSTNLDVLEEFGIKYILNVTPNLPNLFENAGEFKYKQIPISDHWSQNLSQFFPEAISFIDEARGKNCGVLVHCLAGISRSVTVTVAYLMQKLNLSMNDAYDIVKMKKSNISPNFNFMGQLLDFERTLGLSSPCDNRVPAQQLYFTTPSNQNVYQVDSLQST
The target in test [5] is Voltage-gated potassium channel subunit beta-2 (Rattus norvegicus) (UniProt P62483). In words: KvBeta enzyme negative modulators, primary screen, biochemical, NADPH fluorescence (AID 622;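 active means fluorescence slope higher than the sample average by over 3 SD, cut at about -0.22 in these data, passing the limit was not always enough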;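 further: slope of raw intensity against log time taken from 70 to 1610 s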). The following applies: recombinant KvBeta, 4-cyanobenzaldehyde reduction, at 10 µM, stronger effect = higher value.
Sequence of Voltage-gated potassium channel subunit beta-2 (Rattus norvegicus) (P62483 whole entry, looked up): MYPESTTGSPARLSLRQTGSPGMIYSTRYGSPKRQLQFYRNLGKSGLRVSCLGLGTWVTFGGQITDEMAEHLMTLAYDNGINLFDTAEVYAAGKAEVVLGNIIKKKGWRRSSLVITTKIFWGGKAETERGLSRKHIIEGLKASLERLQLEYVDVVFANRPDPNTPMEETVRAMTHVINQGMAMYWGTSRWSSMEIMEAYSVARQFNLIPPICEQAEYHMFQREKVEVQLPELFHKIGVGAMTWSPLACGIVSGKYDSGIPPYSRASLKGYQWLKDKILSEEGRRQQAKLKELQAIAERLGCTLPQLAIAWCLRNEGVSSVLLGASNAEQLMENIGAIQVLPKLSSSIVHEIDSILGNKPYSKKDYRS
Test [6] has the same target. Briefly: KvBeta positive modulators, primary screen, biochemical, NADPH fluorescence (AID 623;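 active means NADPH fluorescence slope more negative than the mean of all samples by about 3 SD, 99.7% confidence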;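 further: fluorescence intensity change per second fitted from 20 to 320 s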). The settings on record: Recombinant KvBeta, NADPH fluorescence decrease slope, 10 min; at 10 µM; stronger effect = lower value.
Test [7] concerns the target Alpha-2C adrenergic receptor (Homo sapiens) (UniProt P18825). Briefly: modulators of alpha2C/GIRK thallium flux, primary screen, cell-based, HEK293 alpha2C/GIRK1/2 (AID 624;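 active means fluorescence slope after compound addition differing from the mean of all screened samples at 99.7% confidence, in either direction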;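 further: slope of fluorescence ratio to pre-addition baseline per second over 15 to 24 s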). The following applies: thallium flux BTC fluorescence, at 10 µM, actives lie on both sides.
Test [8] in a line: inhibitors of larval lipid processing in zebrafish, primary screen, whole organism, PED6 fluorescence, gall bladder and intestine (AID 686;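 active means a full or partial loss of lipid-probe fluorescence in the fish gall bladder, intestine or both, judged by eye; inactive means no fluorescence loss, or compound toxic to the fish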;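 further: larvae 5 to 7 days old with five fish per well; signal comes from phospholipase A2 cleavage of quenched PED6 carried via bile; overnight exposure to compound and PED6 before scoring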). The following applies: Zebrafish larvae PED6 lipid processing, fluorescence scoring; screened at 20 µM (by protocol). In short, it runs like this:
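System: live zebrafish larvae aged 5-7 days, whole organism; measure: graded gall bladder and intestinal fluorescence inhibition per well; incubation: overnight exposure; reagent: ingested quenched lipid PED6 at 100 nM; signal: By-eye fluorescence microscopy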

A short description of test [9]: inhibitors of Chlamydomonas gravitaxis, primary screen, whole organism, Chlamydomonas reinhardtii, WT vs cilia-less mutant, absorbance, 96-well (AID 463189;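 active means inhibition at or above 50% relative to wild type and mutant plate controls; inactive means inhibition below 50%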;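 further: 0% = wild type cc124 cells in DMSO and 100% = ciliumless bld1 mutant cells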). The settings on record: OD600 absorbance, 2 days, at 10 µM, stronger effect = higher value.
Setting [10] is: measured here: cell density z-score.
[11] abbreviates: measured here: nuclear c-Myc green intensity z-score.
Where [12] appears, read: measured here: nuclear pErk red intensity z-score, stronger effect = higher value.

Sequence of Alpha-2C adrenergic receptor (Homo sapiens) (P18825 whole entry, looked up): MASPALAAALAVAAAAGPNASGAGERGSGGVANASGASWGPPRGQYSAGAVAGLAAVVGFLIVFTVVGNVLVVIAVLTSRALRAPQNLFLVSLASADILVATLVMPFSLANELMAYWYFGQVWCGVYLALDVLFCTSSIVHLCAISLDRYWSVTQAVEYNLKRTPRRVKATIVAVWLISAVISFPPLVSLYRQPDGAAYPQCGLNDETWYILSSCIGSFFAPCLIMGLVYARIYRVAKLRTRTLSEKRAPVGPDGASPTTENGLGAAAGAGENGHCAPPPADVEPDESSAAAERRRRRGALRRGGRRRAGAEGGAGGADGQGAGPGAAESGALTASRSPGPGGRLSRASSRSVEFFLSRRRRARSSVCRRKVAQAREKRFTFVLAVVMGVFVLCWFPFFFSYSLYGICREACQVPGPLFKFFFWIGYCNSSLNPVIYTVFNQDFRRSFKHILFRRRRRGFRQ

For orientation: inhibition means the change of the read-out against control, counted positive when it falls. As to `Clc1cccc(-c2nn3c(-c4cccc(Cl)c4)nnc3s2)c1`, in test [1], the cell count came to 612. In addition, the inhibition in test [1] is -7.8% (inactive); in test [2], -20.4% (inactive); in test [4] it was -4.27% (inactive); in test [9], 14.4% (inactive). For the same molecule, the nuclei count in [2] is 169%. The z-score in test [3] (setting [10]) is 1.02; in test [3] (setting [11]) it was 1.46; in test [3] (setting [12]) it was -0.806. The fluorescence slope in test [5] is -0.412 (inactive). Moreover, the NADPH fluorescence slope in [6] was -0.000162 (inactive). In addition, in test [7], the slope was 0.00698 (inactive). Further, the molecule was classed as inactive in test [8].

With `N#CC(C(=O)NC1CCCCC1)c1nc2ccccc2nc1N1CCN(c2ccccc2F)CC1` (centres undefined), the cell count in test [1] came out at 449. Also, the inhibition in test [1] was 6.9% (inactive); in test [2] it was -71.6% (inactive); in test [4], 7.83% (inactive); in test [9], 1.07% (inactive). This molecule yielded a nuclei count in test [2] of 150%. Further, the z-score in test [3] (setting [10]) was 0.949; in test [3] (setting [11]) it was -0.507; in test [3] (setting [12]), 0.00921. Further, the fluorescence slope in test [5] is -0.432 (inactive). Also, the NADPH fluorescence slope in test [6] was -1.4e-05 (inactive). The slope in test [7] was 0.00608 (inactive). For the same molecule, in test [8], the molecule was called inactive.

In the case of `CCOC(=O)c1oc2cc(O)cc(C)c2c(=O)c1-c1cscn1`, the cell count in test [1] turned out to be 583. The inhibition in test [1] is -5.6% (inactive); in [2], -117% (inactive); in [4] it was 19.8% (inactive); in [9], -5.6% (inactive). Also, the nuclei count in test [2] is 133%. Further, the z-score is 0.544 in test [3] (setting [10]), -0.073 in [3] (setting [11]) and -1.73 in [3] (setting [12]). Further, the fluorescence slope in test [5] is -0.569 (inactive). The NADPH fluorescence slope in test [6] is -4.5e-05 (inactive). In addition, the slope in test [7] was 0.0036 (inactive). Further, the outcome in [8] was inactive.

As for `O=C(Nc1nc(NC(=O)c2ccco2)n(-c2ccccc2)n1)c1ccccc1`, in test [1], the cell count was found to be 339. The inhibition is -8.5% (inactive) in [1], -1.3% (inactive) in [2], -7.01% (inactive) in test [4] and 1.31% (inactive) in [9]. The nuclei count in [2] is 157%. In addition, the z-score in test [3] (setting [10]) is 0.978; in test [3] (setting [11]), -0.403; in test [3] (setting [12]), -0.743. Moreover, the fluorescence slope in test [5] is -0.452 (inactive). For the same molecule, in [6], the NADPH fluorescence slope was -0.000125 (inactive). In addition, the slope in test [7] was 0.00175 (inactive). Moreover, the outcome in test [8] is “inactive; toxic”.

For the molecule `COc1ccc(OC)c(C2/C(=C(/O)c3cnn(-c4ccccc4)c3C)C(=O)C(=O)N2CCN(C)C)c1` (centres undefined), the cell count in test [1] was 452. For the same molecule, the inhibition in [1] is 1.9% (inactive); in test [2] it was 8.9% (inactive); in test [4], -1.75% (inactive); in test [9] it was 12% (inactive). Also, the nuclei count in test [2] was determined as 86.9%. For the same molecule, the values for the z-score in test [3] (setting [10]), in [3] (setting [11]) and in [3] (setting [12]) were -1.51, 0.604 and -0.829, respectively. The fluorescence slope in test [5] was -0.47 (inactive). Further, the NADPH fluorescence slope in test [6] was -9.5e-06 (inactive). The slope in [7] was 0.00657 (inactive). Also, the result in test [8] was inactive.

With `c1ccc(-c2nnc3sc(Cc4cccs4)nn23)cc1`, the cell count in [1] was 602. The inhibition was -16% (inactive) in [1], -149% (inactive) in [2], 11.9% (inactive) in test [4] and 21.4% (inactive) in test [9]. Further, the nuclei count in test [2] came out at 174%. Further, the z-score is 0.71 in test [3] (setting [10]), -1.88 in test [3] (setting [11]) and -0.974 in test [3] (setting [12]). Also, the fluorescence slope in test [5] is -0.467 (inactive). Also, the NADPH fluorescence slope in test [6] was -0.000133 (inactive). Besides, the slope in test [7] was 0.00581 (inactive). For the same molecule, the outcome in [8] is “active; no signal in gallbladder only”.

For `CN1CCN(C(=O)CSc2nc(-c3ccncc3)ccc2C#N)CC1`, in test [1], the cell count stood at 690. Further, the inhibition was -11.2% (inactive) in test [1], -21.2% (inactive) in [2], -7.28% (inactive) in [4] and -6.09% (inactive) in test [9]. The same molecule showed a nuclei count in test [2] of 192%. Besides, the z-score in test [3] (setting [10]) is 0.498; in [3] (setting [11]), 0.894; in test [3] (setting [12]) it was -1.8. For the same molecule, in [5], the fluorescence slope was -0.416 (inactive). Also, in test [6], the NADPH fluorescence slope was -5e-05 (inactive). The slope in test [7] was 0.00348 (inactive). Also, in test [8], the molecule was classed as inactive.

As for `Cc1ccc(N2C(=O)[C@@H]3[C@H](C2=O)C2CCCN2[C@@H]3C(=O)c2ccccc2)cc1` (some centres undefined), in test [1], the cell count was determined as 329. The inhibition was -6.6% (inactive) in [1], -25.8% (inactive) in [2], -8.59% (inactive) in test [4] and 0.279% (inactive) in test [9]. The molecule further gave a nuclei count in [2] of 146%. Besides, the z-score in test [3] (setting [10]) was 1.29; in [3] (setting [11]), -0.857; in test [3] (setting [12]), 1.07. The fluorescence slope in test [5] is -0.42 (inactive). Also, the NADPH fluorescence slope in test [6] was -0.000146 (inactive). Moreover, the slope in test [7] was 0.00854 (inactive). Also, in test [8], the call was inactive.

Turning to `COc1cccc(OCCN2CCN(c3ncnc4c3cnn4-c3ccccc3)CC2)c1`, the cell count in test [1] turned out to be 555. Moreover, the inhibition was -23.4% (inactive) in test [1], -98.5% (inactive) in test [2], -11.5% (inactive) in test [4] and 48.3% (inactive) in [9]. For the same molecule, the nuclei count in test [2] amounted to 166%. The results for the z-score in test [3] (setting [10]), in [3] (setting [11]) and in test [3] (setting [12]) were 0.225, -1.36 and 0.0914, respectively. For the same molecule, the fluorescence slope in [5] is -0.519 (inactive). Further, the NADPH fluorescence slope in test [6] was -3.9e-05 (inactive). The slope in test [7] is 0.00443 (inactive). In test [8], the result was inactive.

For `CCN(CC)C(=O)CSC1=C(C#N)C(c2cccs2)C=C(C)N1` (centres undefined), in test [1], the cell count was determined as 685. The inhibition in test [1] is -20% (inactive); in test [2] it was -137% (inactive); in test [4] it was -10.6% (inactive); in test [9] it was -1.96% (inactive). In test [2], this molecule gave a nuclei count of 171%. The z-score in test [3] (setting [10]) is -0.342; in test [3] (setting [11]) it was -0.599; in [3] (setting [12]), 1.19. For the same molecule, the fluorescence slope in test [5] is -0.405 (inactive). Moreover, the NADPH fluorescence slope in [6] is -4.9e-05 (inactive). Also, the slope in test [7] is 0.00539 (inactive). Further, the molecule was classed as inactive in test [8].

In the case of `O=C(c1ccco1)N1CCN(c2ncnc3c2[nH]c2ccccc23)CC1`, the cell count in test [1] amounted to 462. The inhibition in [1] is 0.3% (inactive); in [2] it was -18.4% (inactive); in [4] it was 0.671% (inactive); in test [9], -4.22% (inactive). In addition, in [2], the nuclei count stood at 138%. The z-score was 1.15 in test [3] (setting [10]), 0.243 in test [3] (setting [11]) and 0.509 in test [3] (setting [12]). Besides, the fluorescence slope in test [5] was -0.359 (inactive). The NADPH fluorescence slope in test [6] was -1.6e-05 (inactive). Further, the slope in test [7] was 0.00516 (inactive). Besides, in [8], the molecule was called inactive.

With `CCOC(=O)c1cc2c(=O)n3cccc(C)c3nc2n(Cc2cccnc2)c1=N`, in [1], the cell count was 583. Further, the inhibition was 3.3% (inactive) in test [1], -66.9% (inactive) in [2], 4.25% (inactive) in [4] and 58.8% (active) in [9]. In test [2], the nuclei count amounted to 157%. Further, the z-score in test [3] (setting [10]) was 0.481; in test [3] (setting [11]), -1.62; in test [3] (setting [12]), 0.0154. Further, in test [5], the fluorescence slope was -0.457 (inactive). Further, the NADPH fluorescence slope in test [6] is -0.000115 (inactive). Further, the slope in test [7] was 0.00416 (inactive). Besides, the result in [8] was inactive.

`CCOC(=O)c1c(CN2CCCCC2)oc2ccc(OC)cc12`: the cell count in test [1] came out at 344. The inhibition in test [1] is -9.3% (inactive); in test [2] it was -46.9% (inactive); in test [4] it was -7.01% (inactive); in test [9], 4.54% (inactive). This molecule also displayed a nuclei count in test [2] of 142%. For the same molecule, the z-score in test [3] (setting [10]) is 0.114; in test [3] (setting [11]), 0.591; in test [3] (setting [12]) it was 0.702. Further, the fluorescence slope in test [5] is -0.416 (inactive). Besides, in [6], the NADPH fluorescence slope is -0.000135 (inactive). In test [7], the slope is 0.00729 (inactive). Further, in test [8], the molecule was classed as inactive.

These data come from PubChem BioAssay.
